Reference: ChEMBL document CHEMBL2010780, “Pyridine Carboxamides: Potent Palm Site Inhibitors of HCV NS5B Polymerase” (ACS Med Chem Lett, 2010)
Blank lines part the entries; values can stand above or below the molecule they belong to. Calls of active or inactive are those of the source. The rule behind the calls is not given here.

Key:
Hepatitis C virus [1] = assay: Ratio of IC50 for Hepatitis C virus genotype 1b Con1 NS5B Cdelta21 polymerase palm site 1 G554D mutant to IC50 for Hepatitis C virus genotype 1b Con1 NS5B Cdelta21 polymerase; parameters: species or system Hepacivirus hominis
Hepatitis C virus [2] = assay: Ratio of IC50 for Hepatitis C virus genotype 1b Con1 NS5B Cdelta21 polymerase thumb site 1 P495L mutant to IC50 for Hepatitis C virus genotype 1b Con1 NS5B Cdelta21 polymerase; parameters: species or system Hepacivirus hominis
Hepatitis C virus [3] = assay: Ratio of IC50 for Hepatitis C virus genotype 1b Con1 NS5B Cdelta21 polymerase palm site 2 C316Y mutant to IC50 for Hepatitis C virus genotype 1b Con1 NS5B Cdelta21 polymerase; parameters: species or system Hepacivirus hominis
[4] = system: Hepatitis C virus genotype 2; assay: Inhibition of Hepatitis C virus genotype 2 NS5B Cdelta21 polymerase up to 10 uM
Hepacivirus hominis [5] = assay: Ratio of IC50 for Hepatitis C virus subtype 1a H77 NS5B Cdelta21 polymerase to IC50 for Hepatitis C virus genotype 1b Con1 NS5B Cdelta21 polymerase
[6] = Inhibition of Hepatitis C virus genotype 1b Con1 NS5B Cdelta21 polymerase assessed as incorporation of [33P]-CTP into heteropolymer RNA template after 2 hrs; parameters: species or system Hepacivirus hominis; conditions: Con1, 2 h
In short: (§1)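 Each value is the mean of duplicate experiments run on two separate weighings of compound.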

[7] = Cytotoxicity against human HuH7 cells after 3 days by MTS assay; assay type: cell-based, Huh-7; in short: as §1
[8] = system: Hepatitis C virus genotype 4; assay: Inhibition of Hepatitis C virus genotype 4 NS5B Cdelta21 polymerase up to 10 uM
Hepatitis C virus [9] = assay: Ratio of IC50 for Hepatitis C virus genotype 1b Con1 NS5B Cdelta21 polymerase palm site 2 C316N mutant to IC50 for Hepatitis C virus genotype 1b Con1 NS5B Cdelta21 polymerase; parameters: species or system Hepacivirus hominis
Hepatitis C virus [10] = assay: Ratio of IC50 for Hepatitis C virus genotype 1b Con1 NS5B Cdelta21 polymerase palm site 1 M414T mutant to IC50 for Hepatitis C virus genotype 1b Con1 NS5B Cdelta21 polymerase; parameters: species or system Hepacivirus hominis
[11] = system: Hepatitis C virus genotype 3; assay: Inhibition of Hepatitis C virus genotype 3 NS5B Cdelta21 polymerase up to 10 uM
Hepatitis C virus [12] = assay: Ratio of IC50 for Hepatitis C virus genotype 1b Con1 NS5B Cdelta21 polymerase thumb site 2 M423T mutant to IC50 for Hepatitis C virus genotype 1b Con1 NS5B Cdelta21 polymerase; parameters: species or system Hepacivirus hominis
Hepatitis C virus [13] = assay: Antiviral activity against Hepatitis C virus genotype 1b Con1 infected in human HuH7 cells assessed as inhibition of viral RNA replication after 3 by real time PCR analysis; assay type: functional, organism-based, Hepacivirus hominis, Huh-7; conditions: Hepatitis C virus, Con1, Huh-7; read-out: EC50; in short: as §1
Hepacivirus hominis [14] = assay: Ratio of IC50 for Hepatitis C virus subtype 1b BK NS5B Cdelta21 polymerase to IC50 for Hepatitis C virus genotype 1b Con1 NS5B Cdelta21 polymerase
[15] = Ratio of CC50 for human HuH7 cells to EC50 for Hepatitis C virus genotype 1b Con1; parameters: species or system Huh-7
Hepatitis C virus [16] = assay: Inhibition of Hepatitis C virus genotype 1b Con1 NS5B Cdelta21 polymerase-mediated RNA synthesis at initiation phase after 15 mins by primer extension assay; conditions: Hepacivirus hominis
Hepatitis C virus [17] = assay: Inhibition of Hepatitis C virus genotype 1b Con1 NS5B Cdelta21 polymerase-mediated RNA synthesis at elongation phase after 22 hrs by single round elongation assay; conditions: Hepacivirus hominis
In short: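 Single-cycle assay measuring elongation from NS5B enzyme–primer–template complexes that were preformed before elongation.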

SMILES: Cc1ncccc1C(=O)Nc1ccc(C(C)C)cc1N1CCN(c2ncnc3[nH]ccc23)CC1
Ratio IC50 (Hepatitis C virus [1]): 8
Ratio IC50 (Hepatitis C virus [2]): 1
Ratio IC50 (Hepatitis C virus [3]): >300
inhibition [4]: inactive
Ratio IC50 (Hepacivirus hominis [5]): 270
IC50 [6]: 32 nM
CC50 at 72 h [7]: > 10000 nM
inhibition [8]: inactive
Ratio IC50 (Hepatitis C virus [9]): 4
Ratio IC50 (Hepatitis C virus [10]): 27
inhibition [11]: inactive
Ratio IC50 (Hepatitis C virus [12]): 1
EC50 (Hepatitis C virus [13]): 3000 nM
Ratio IC50 (Hepacivirus hominis [14]): 27

SMILES: Cc1ncccc1C(=O)Nc1ccc(C(C)C)cc1N1CCN(c2ncnc3ccsc23)CC1
Ratio CC50/EC50 [15]: >20
inhibition (Hepatitis C virus [16]): Active
Ratio IC50 (Hepatitis C virus [1]): 4
Ratio IC50 (Hepatitis C virus [2]): 1
Ratio IC50 (Hepatitis C virus [3]): >300
inhibition [4]: inactive
Ratio IC50 (Hepacivirus hominis [5]): 140
IC50 [6]: 14 nM
CC50 at 72 h [7]: 15000 nM
inhibition [8]: inactive
inhibition (Hepatitis C virus [17]): inactive
Ratio IC50 (Hepatitis C virus [9]): 3
Ratio IC50 (Hepatitis C virus [10]): 21
inhibition [11]: inactive
Ratio IC50 (Hepatitis C virus [12]): 1
EC50 (Hepatitis C virus [13]): 700 nM
Ratio IC50 (Hepacivirus hominis [14]): 14

IC50 [6]: 520 nM
EC50 (Hepatitis C virus [13]): 2800 nM
SMILES: Cc1ncccc1C(=O)Nc1ccc(C(C)C)cc1N1CCN(c2cnccn2)CC1
Ratio CC50/EC50 [15]: 10
CC50 at 72 h [7]: 22000 nM
